Source: article PMC4811700 (European journal of medicinal chemistry, 2016)
Values belong to the molecule of their own block, whether it stands above or below them.

Key:
Mcl-1 = Mcl-1 (Homo sapiens, UniProt Q07820); assay: Fluorescence polarization competition assay; assay type: binding; settings: for change in experimental free energy of binding to Mcl-1: relative to the preceding compound in the series 3b, 3a, 3bi, 3bl; for binding affinity to Mcl-1 in vitro: data not shown
Mcl-1^172-327 = Mcl-1^172-327 (Homo sapiens, UniProt Q07820); assay: NMR 1H,15N-HSQC with 15N-labeled Mcl-1; assay type: binding; settings: 131 μM 15N-labeled Mcl-1, 182 μM compound
Method in brief: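 2D 1H,15N-fast HSQC collected at 25 °C, 800 MHz, with and without compound. Buffer: 20 mM HEPES pH 6.8, 50 mM NaCl, 3 mM DTT, 20% D2O, 5% d6-DMSO. Backbone amide shift changes monitored.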

Chain of Mcl-1 (Q07820 172-327): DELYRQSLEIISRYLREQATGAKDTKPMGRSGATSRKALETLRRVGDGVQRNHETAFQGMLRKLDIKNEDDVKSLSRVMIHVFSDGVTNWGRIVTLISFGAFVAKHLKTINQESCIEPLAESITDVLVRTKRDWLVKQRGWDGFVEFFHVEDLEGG
Chain of Mcl-1^172-327 (Q07820 172-327): as above

change in experimental free energy of binding to Mcl-1 (Mcl-1): -2.1 kcal/mol
Compound: O=C(O)c1cc(S(=O)(=O)Nc2ccc(Br)cc2)c2ccccc2c1O [Compound 3a, 4-(N-(4-bromophenyl)sulfamoyl)-1-hydroxy-2-naphthoic acid]

change in experimental free energy of binding to Mcl-1 (Mcl-1): -1.9 kcal/mol
Compound: Cc1cc(Oc2ccc(NS(=O)(=O)c3cc(C(=O)O)c(O)c4ccccc34)cc2)cc(C)c1Cl [Compound 3bi, 4-(N-(4-(4-Chloro-3,5-dimethylphenoxy)phenyl)sulfamoyl)-1-hydroxy-2-naphthoic acid]

interaction with Mcl-1 by HSQC chemical shift perturbation (Mcl-1^172-327): direct interaction
Compound: CC(C)CN(c1ccc(OC(C)C)cc1)S(=O)(=O)c1cc(C(=O)O)c(O)c2ccccc12 [Compound 3ba, 1-Hydroxy-4-(N-isobutyl-N-(4-isopropoxyphenyl)sulfamoyl)-2-naphthoic acid]

fold improvement in Mcl-1 inhibitory activity (Mcl-1; relative to unsubstituted benzylic amine derivative 3c): 8 fold
Compound: O=C(O)c1cc(S(=O)(=O)NCC2CCCCC2)c2ccccc2c1O [Compound 3g, 4-(N-(Cyclohexylmethyl)sulfamoyl)-1-hydroxy-2-naphthoic acid]

change in experimental free energy of binding to Mcl-1 (Mcl-1): -0.8 kcal/mol
Compound: Cc1cc(Oc2ccc(N(Cc3ccccc3)S(=O)(=O)c3cc(C(=O)O)c(O)c4ccccc34)cc2)cc(C)c1Cl [Compound 3bl, 4-(N-Benzyl-N-(4-(4-chloro-3,5-dimethylphenoxy)phenyl)sulfamoyl)-1-hydroxy-2-naphthoic acid]

The remaining lines, values behind:

Compound: CC(=O)OCOC(=O)c1cc(S(=O)(=O)N(CC(C)C)c2ccc(OC(C)C)cc2)c2ccccc2c1O [Compound 14, Acetoxymethyl 1-hydroxy-4-(N-isobutyl-N-(4-isopropoxyphenyl)sulfamoyl)-2-naphthoate]
binding affinity to Mcl-1 in vitro (Mcl-1): no binding affinity

Compound: COc1c(C(=O)O)cc(S(=O)(=O)N(CC(C)C)c2ccc(Br)cc2)c2ccccc12 [Compound 12, 4-(N-(4-Bromophenyl)-N-isobutylsulfamoyl)-1-methoxy-2-naphthoic acid]
fold reduction in Mcl-1 activity (Mcl-1; methylation of hydroxyl group, relative to 3ca): ~40 fold

Compound: COC(=O)c1cc(S(=O)(=O)N(CC(C)C)c2ccc(OC(C)C)cc2)c2ccccc2c1O [Compound 13, Methyl 1-hydroxy-4-(N-isobutyl-N-(4-isopropoxyphenyl)sulfamoyl)-2-naphthoate]
binding affinity to Mcl-1 in vitro (Mcl-1): no binding affinity
